# Assay outcomes as filed in PubChem BioAssay.
# PKD1 kinase inh = inhibitors of human PKD1 kinase | inhibition, % (no concentration beside the values) | PKD1 kinase fluorescence polarization assay | 200,000 tested, 0.056% active | AID 797 | Q15139
# L major viab = inhibitors of Leishmania major promastigote growth; AID 1063; inhibition, % at 10 µM; 200,000 tested, 9% active; Leishmania major promastigotes, resazurin fluorescence viability;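 note: promastigotes grown with compound for 44 hours at 28 °C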
# Avidin fluor = avidin bead compound fluorescence profile | Avidin beads, compound fluorescence 488/530 nm, flow cytometry; hits give high values | fluorescence (KMESF) at 10 µM | 220,000 tested, 0.38% active; in the data active = fluorescence above about 47
# GSH fluor = compound fluoresces at 488/530 nm on GSH beads | 190,000 tested, 0.25% active | GSH beads flow cytometry, compound fluorescence 488/530 nm; hits give high values | fluorescence (KMESF) at 10 µM | AID 1776; in the data active = fluorescence above about 89;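 note: glutathione beads carrying GST-tagged Bcl family fusion proteins plus one bare bead set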
# ABCB1 inh = blocks JC-1 efflux by human ABCB1 transporter | P08183 | CCRF-Adr cells, flow cytometry | inhibition, % at 6.6 µM | 190,000 tested, 0.067% active | AID 1326; in the data active = inhibition above about 40%;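 note: higher value means more JC-1 retained so stronger ABCB1 efflux block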
# ABCG2 block = human ABCG2 inhibition, ABCB1 as counter-screen; Q9UNQ0; inhibition, % at 6.6 µM; IgMXP3 cells, JC-1 efflux, flow cytometry; 190,000 tested, 0.1% active; AID 1325;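 active = inhibition above 80%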
#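 Test system: IgMXP3 cells (ABCG2) mixed with DDAO far-red-labelled CCRF-Adr cells (ABCB1). Reagent: JC-1 transporter substrate. Compound dosing: single test compound dose, 6.6 µM final. Times: 10 min compound exposure, 25 °C. Detection: flow cytometry of retained JC-1 fluorescence. Read-out basis: efflux inhibition in percent versus controls. Controls: nicardipine and DMSO wells.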
# A number is an active result; i = inactive; nt = no result shown. The sample as a whole holds a higher share of hits than the screen did. Cut-off read from the data, not from the text of the source, unless noted: active = inhibition above about 50%; inactive = the rest.
SMILES,PKD1 kinase inh,L major viab,Avidin fluor,GSH fluor,ABCB1 inh,ABCG2 block
c1ccc(Cn2nnnc2C(c2cccs2)N2CCc3ccccc3C2)cc1 (centres undefined),i,51,i,i,i,i
CCOc1cc(/C=C2/SC(=S)N(C)C2=O)ccc1Oc1ccc([N+](=O)[O-])cc1[N+](=O)[O-],i,63,i,i,i,i
COc1ccc(C(=O)c2ccc(Cl)c([N+](=O)[O-])c2)cc1,i,80,i,i,i,i
Cc1ccccc1OCCn1cnc2cc([N+](=O)[O-])ccc2c1=O,i,73.0,i,i,i,i
CSc1ccc(/C=C/C(=O)c2ccc(NC(=O)C(C)C)cc2)cc1,i,100,i,i,i,i
CN(C)c1ccc(NC(=O)CCCc2ccccc2)cc1,i,76.5,i,i,i,i
CCOC(=O)Cc1nnc(Nc2ccc(C(=O)NC)cc2)c2ccccc12,nt,nt,i,nt,nt,nt
COCCCNc1nc2ccccc2nc1NS(=O)(=O)c1cccs1,i,i,i,i,i,i
CCOC(=O)/C(=C/C=C1\Sc2cc(C)c(C)cc2N1CC)C(C)=O,i,i,i,i,i,i
O=C(Nc1ccc(OC(F)(F)F)cc1)Nc1cccc([N+](=O)[O-])c1,i,99.9,i,i,i,i
CCCCNc1ccccc1C(=O)OCC(=O)Nc1ccc(S(N)(=O)=O)cc1,i,78,i,i,i,i
CC(=O)c1c(COC(=O)c2ccc(F)cc2)nc2ccccc2[n+]1[O-],nt,nt,i,nt,nt,nt
CC1CCCN(c2ccc(C(=O)NCc3ccco3)cc2[N+](=O)[O-])C1 (centres undefined),i,73,i,i,i,i
COc1cc(-c2nnc(CSc3nnc(Nc4ccc(Oc5ccccc5)cc4)s3)o2)cc(OC)c1OC,i,77,i,i,i,i
c1ccc(C2=Nc3ccccc3OC2)cc1,i,69,i,i,i,i
COc1cccc(Nc2nc(-c3sc(NC(=O)CC(C)C)nc3C)cs2)c1,i,81.3,i,i,i,i
Cc1ccc(C(=O)Oc2ccc(Cl)c3cccnc23)cc1[N+](=O)[O-],i,98.0,i,i,i,i
COc1ccccc1OCC(=O)/C=C1/N(C)c2ccccc2C1(C)C,i,57,i,i,i,i
CCN(CC)c1ccc(/C=N/Nc2nc3ccccc3[nH]2)cc1,i,100,i,i,i,i
COc1ccc(C(=O)Nc2sc(C)c(-c3ccccc3)c2C#N)cc1OC,i,i,i,i,i,i
COc1ccc(N2C(=O)CC(Sc3n[nH]c(-c4ccccc4)n3)C2=O)cc1 (centres undefined),nt,nt,i,nt,nt,nt
CN(C)S(=O)(=O)c1cccc(-c2nnc3n2CCCCC3)c1,nt,nt,i,nt,nt,nt
O=C(CSc1nc2sc3c(c2c(=O)n1-c1ccccc1)CCCC3)NCc1ccco1,i,i,i,i,i,i
CCOC(=O)C1(CCCc2ccccc2)CCN(C(=O)Cn2nc(C)nc2C)CC1,nt,nt,i,nt,nt,nt
CC(C)CSc1nnc2c(n1)[nH]c1ccccc12,i,i,i,i,i,i
SMILES,PKD1 kinase inh,L major viab,Avidin fluor,GSH fluor,ABCB1 inh,ABCG2 block
COc1ccc(-n2c(-c3ccccc3)cc3c2CCCC3=O)cc1,i,80,i,i,i,i
CN(C1CCCCC1)S(=O)(=O)c1ccc(S(=O)(=O)N(CC(=O)Nc2ccccc2)C2CC2)cc1,nt,nt,i,nt,nt,nt
O=C(COC(=O)CNC(=O)c1cccc([N+](=O)[O-])c1)NCc1ccco1,i,i,i,i,i,i
COc1ccc(CNCc2cccc(Oc3ccccc3)c2)cc1,i,87,i,i,i,i
CC(=O)N1CCCC(C(=O)c2ccc3c4c(cccc24)CC3)C1 (centres undefined),i,i,i,i,i,i
C=C(C)CSc1nnc([C@@H](NC(=O)OC(C)(C)C)C(C)CC)o1 (some centres undefined),i,i,i,i,i,i
